In ChEMBL document CHEMBL4732066, “SP1-independent inhibition of FOXM1 by modified thiazolidinediones” (Eur J Med Chem, 2021):
Active and inactive are the calls of the source. The calls are words filed in the database; no cut-off is given here.

Experiments:
[1] = Downregulation of FOXM1 expression in human MDA-MB-231 cells at 40 uM after 48 hrs by Western blot analysis relative to control; type: functional
In short: (§1)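 MDA-MB-231 cells (RPMI, 10% FBS, 37 °C, 5% CO2) were treated in 6-well plates and lysed in RIPA buffer for 30 min after ice-cold PBS washes. Protein was quantified by Bradford and equal amounts run on 10% SDS-PAGE, then transferred to nitrocellulose and blocked in 10% milk/TBST for 45 min. Primary antibody was used at 1:1000 at 4 °C overnight, secondary for 45 min at RT, with chemiluminescent detection.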

[2] = target: T1, Forkhead box protein M1 (Homo sapiens) (UniProt Q08050); test: Inhibition of FOXM1 transcriptional activity in human MDA-MB-231 cells at 40 uM after 12 hrs by luciferase reporter gene assay; type: cell-based
T1 sequence (whole entry): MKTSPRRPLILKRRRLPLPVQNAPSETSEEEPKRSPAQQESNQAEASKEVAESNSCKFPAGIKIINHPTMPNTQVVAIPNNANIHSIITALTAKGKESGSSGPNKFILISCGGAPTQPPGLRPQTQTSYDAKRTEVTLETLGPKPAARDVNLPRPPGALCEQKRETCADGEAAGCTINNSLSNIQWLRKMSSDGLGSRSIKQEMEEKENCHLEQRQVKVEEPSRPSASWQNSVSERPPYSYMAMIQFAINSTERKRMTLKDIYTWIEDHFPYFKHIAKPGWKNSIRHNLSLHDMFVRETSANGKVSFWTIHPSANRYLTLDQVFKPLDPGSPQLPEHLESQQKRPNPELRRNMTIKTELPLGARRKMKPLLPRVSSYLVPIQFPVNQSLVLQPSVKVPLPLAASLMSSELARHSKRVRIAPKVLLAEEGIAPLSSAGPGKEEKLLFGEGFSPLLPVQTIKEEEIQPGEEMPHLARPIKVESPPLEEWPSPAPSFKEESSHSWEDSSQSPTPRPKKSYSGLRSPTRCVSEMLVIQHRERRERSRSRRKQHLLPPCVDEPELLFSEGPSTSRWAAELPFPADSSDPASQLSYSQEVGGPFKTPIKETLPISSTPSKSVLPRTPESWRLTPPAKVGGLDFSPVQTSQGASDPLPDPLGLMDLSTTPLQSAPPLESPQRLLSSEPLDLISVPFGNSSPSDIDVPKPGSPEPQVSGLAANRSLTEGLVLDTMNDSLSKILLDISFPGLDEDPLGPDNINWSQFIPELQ
In short: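 MDA-MB-231 cells were transiently transfected with equal amounts of 6x-FOXM1 firefly luciferase reporter and empty pGL4.10 backbone. After 24 h, cells were drug-treated for 12 h, PBS-washed and lysed in reporter lysis buffer. Firefly luciferase activity was read on equal total protein per lysate, in triplicate, with significance by one-way ANOVA.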

[3] = system: MDA-MB-231; test: Downregulation of SP1 expression in human MDA-MB-231 cells at 80 uM after 24 hrs by Western blot analysis; type: functional, cell-based; in short: as §1
[4] = target: T2, Forkhead box protein M1 (Homo sapiens, UniProt Q08050); test: Binding affinity to recombinant FOXM1 DBD (unknown origin) expressed in Escherichia coli BL21 (DE3) assessed as disruption of FOXM1-DNA complex preincubated for 1.5 hrs followed by DNA addition measured after 20 mins by EMSA
T2 sequence (Q08050 whole entry): T1 sequence (whole entry)

[5] = system: MDA-MB-231; test: Effect on SP1 expression in human MDA-MB-231 cells at 80 uM after 24 hrs by Western blot analysis; type: functional, cell-based; in short: as §1

| SMILES | inhibition at 40 µM [1] [%] | other results |
| --- | --- | --- |
| COC(=O)c1ccc(COc2ccc(/C=C3\SC(=O)NC3=O)cc2[N+](=O)[O-])cc1 | 80 |  |
| O=C1NC(=O)/C(=C/c2ccc(OCc3ccc([N+](=O)[O-])cc3)c([N+](=O)[O-])c2)S1 | 80 |  |
| O=C1NC(=O)/C(=C/c2ccc(OCc3ccc([N+](=O)[O-])cc3)cc2)S1 | 80 |  |
| COc1ccc(/C=C2\SC(=O)NC2=O)cc1OCc1ccc(C(F)(F)F)cc1 | 80 |  |
| COc1cc(/C=C2\SC(=O)NC2=O)ccc1OCc1ccc([N+](=O)[O-])cc1 | 80 |  |
| COc1ccc(/C=C2\SC(=O)NC2=O)cc1OCc1ccc([N+](=O)[O-])cc1 | > 90 |  |
| O=C1NC(=O)/C(=C/c2ccc(OCc3ccc(C(F)(F)F)cc3)cc2)S1 | > 90 |  |
| COC(=O)c1ccc(COc2ccc(/C=C3\SC(=O)NC3=O)cc2OC)cc1 | 80 |  |
| Cc1c(C)c2c(c(C)c1O)CCC(C)(COc1ccc(CC3SC(=O)NC3=O)cc1)O2 (stereo unspecified) [TROGLITAZONE] | 80 | inhibition [2]: Active; inhibition [3]: Active; IC50 [4]: 122 µM; Ki [4]: 0.052 µM |
| COc1cc(/C=C2\SC(=O)NC2=O)ccc1OCc1ccc(C(F)(F)F)cc1 | > 90 | Activity [5]: inactive |
| Nc1c(C(=O)Nc2ccc(F)cc2)sc2nc(-c3cccs3)cc(C(F)(F)F)c12 | 80 |  |
